Measured values published in ChEMBL document CHEMBL2440109, “Synthesis and antimycobacterial activity of isoniazid derivatives from renewable fatty acids” (2013).
Values after ≈ are worked out from the molar mass of the structure shown.

The compounds below were run on Mycobacterium tuberculosis (assay: Antimycobacterial activity against Mycobacterium tuberculosis H37Rv ATCC 27294 after 7 days by REMA assay). Conditions: H37Rv ATCC 27294, 168 h.
Format: functional
Summary of the method: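 MIC by resazurin microtiter assay. Bacteria suspended in sterile water with glass beads, vortexed, turbidity set to McFarland tube 1 (3.2 × 10^6 CFU/mL), then diluted 1:20 in Middlebrook 7H9. Compounds in DMSO, two-fold serial dilutions (100.0-3.2 µg/mL) in 7H9 with 10% OADC. Incubated 37 °C for 7 days, resazurin added, further 2 days at 37 °C. MIC read from colour change.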

Row | Compound | MIC
1 | NNC(=O)c1ccncc1 [ISONIAZID] | 0.06 µg/mL (≈ 0.438 µM)
2 | CCCCCCCC/C=C/CCCCCCCC(=O)NNC(=O)c1ccncc1 | 0.03 µg/mL (≈ 0.0747 µM)
3 | CCCCCCCCCCCCCCCCCC(=O)NNC(=O)c1ccncc1 | 0.03 µg/mL (≈ 0.0743 µM)
4 | CCCCCCCC/C=C\CCCCCCCC(=O)O [OLEIC ACID] | 100 µg/mL (≈ 354 µM)
5 | CCCCCCCC/C=C\CCCCCCCC(=O)NN [OLEOHYDRAZIDE] | 50 µg/mL (≈ 169 µM)
6 | CO[C@H]1/C=C/O[C@@]2(C)Oc3c(C)c(O)c4c(O)c(c(/C=N/N5CCN(C)CC5)c(O)c4c3C2=O)NC(=O)/C(C)=C\C=C\[C@H](C)[C@H](O)[C@@H](C)[C@@H](O)[C@@H](C)[C@H](OC(C)=O)[C@@H]1C [RIFAMPIN] | 0.03 µg/mL (≈ 0.0365 µM)
7 | CCCCCCCCCCCCCCCC(=O)NNC(=O)c1ccncc1 | 0.015 µg/mL (≈ 0.0399 µM)
8 | CCCCCCCC/C=C\CCCCCCCC(=O)NNC(=O)c1ccncc1 | 0.015 µg/mL (≈ 0.0374 µM)
9 | CC/C=C\C/C=C\C/C=C\CCCCCCCC(=O)NNC(=O)c1ccncc1 | 0.06 µg/mL (≈ 0.151 µM)
10 | CCCCC/C=C\C/C=C\CCCCCCCC(=O)NNC(=O)c1ccncc1 | 0.125 µg/mL (≈ 0.313 µM)
11 | CCCCCC[C@@H](O)C/C=C\CCCCCCCC(=O)NNC(=O)c1ccncc1 | 0.03 µg/mL (≈ 0.0718 µM)
